Screening data as filed in PubChem BioAssay.
KCC2 mod = modulates chloride dependent transport by human KCC2 | Q9H2X9 | KCC2 cells, thallium flux FluoZin-2 fluorescence | B-score of Tl+ flux slope (higher = more flux/activation; lower = inhibition) at 10 µM | 190,000 tested, 2.2% active | AID 1456;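 active = thallium flux slope and its plate-corrected score both differing from the plate sample mean at a set confidence after two filtering rounds, in either direction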;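 note: slope of fluorescence scaled to starting intensity during 10 to 20 s after thallium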
Target sequence (Q9H2X9 whole entry, looked up): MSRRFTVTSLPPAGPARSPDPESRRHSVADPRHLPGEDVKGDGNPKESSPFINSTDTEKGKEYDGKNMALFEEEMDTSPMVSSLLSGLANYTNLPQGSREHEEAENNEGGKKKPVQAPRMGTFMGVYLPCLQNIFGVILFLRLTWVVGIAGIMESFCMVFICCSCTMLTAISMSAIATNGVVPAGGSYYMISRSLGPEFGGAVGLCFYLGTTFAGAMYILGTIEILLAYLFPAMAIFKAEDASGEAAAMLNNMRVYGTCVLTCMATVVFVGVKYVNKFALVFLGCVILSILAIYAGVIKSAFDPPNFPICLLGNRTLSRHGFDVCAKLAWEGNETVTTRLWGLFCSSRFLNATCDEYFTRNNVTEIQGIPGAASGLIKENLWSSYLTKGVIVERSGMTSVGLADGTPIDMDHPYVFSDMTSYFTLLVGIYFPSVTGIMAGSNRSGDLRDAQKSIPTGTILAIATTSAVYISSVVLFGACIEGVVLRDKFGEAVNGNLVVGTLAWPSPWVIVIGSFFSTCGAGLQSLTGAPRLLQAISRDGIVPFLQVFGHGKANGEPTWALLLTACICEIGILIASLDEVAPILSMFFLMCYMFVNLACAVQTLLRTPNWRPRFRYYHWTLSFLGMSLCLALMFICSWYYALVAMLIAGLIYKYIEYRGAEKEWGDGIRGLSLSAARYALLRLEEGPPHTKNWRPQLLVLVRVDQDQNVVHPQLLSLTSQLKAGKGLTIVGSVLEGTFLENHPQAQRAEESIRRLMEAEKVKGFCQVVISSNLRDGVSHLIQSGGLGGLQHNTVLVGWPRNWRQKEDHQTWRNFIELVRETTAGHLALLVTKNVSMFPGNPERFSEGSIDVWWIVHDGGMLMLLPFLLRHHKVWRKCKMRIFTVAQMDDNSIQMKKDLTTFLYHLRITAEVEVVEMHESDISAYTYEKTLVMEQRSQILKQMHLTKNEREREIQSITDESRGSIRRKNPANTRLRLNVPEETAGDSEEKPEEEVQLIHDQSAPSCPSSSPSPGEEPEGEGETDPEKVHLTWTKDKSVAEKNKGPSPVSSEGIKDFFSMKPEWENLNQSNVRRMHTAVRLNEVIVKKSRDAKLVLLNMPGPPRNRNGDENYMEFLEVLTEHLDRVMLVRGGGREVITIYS
WT yeast gro inh = growth inhibition of WT yeast, mitochondrial fusion screen | mitochondrial fusion phenotypic screen, WT strain | inhibition, % at 10 µM | 190,000 tested, 2.1% active; in the data active = inhibition above about 58%; tested in S. cerevisiae
bCat nuc transl = modulators of beta-catenin nuclear translocation; HeLa beta-catenin nuclear translocation, immunofluorescence imaging; nuclear translocation activity, % at 5 µM; 190,000 tested, 0.3% active; AID 1665;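 active = nuclear translocation activity above 50% at 5 µM, with a well cell count of 50 or more; inconclusive = wells under 50 cells across six images, flagged as toxic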;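 note: per-cell ratio of nuclear to cytoplasmic median beta-catenin stain intensity; plate controls were DMSO negative control for no effect and GSK-3 inhibitor IX positive control for full effect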
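Signal – beta-catenin immunofluorescence imaging with DAPI · Test system – human HeLa cell line · Dosing – 5 µM primary single dose, 0.1% DMSO, 0.02–20 µM confirmation series · Measure – % activation, nuclear-to-cytoplasmic median beta-catenin signal ratio per cell · Incubation – 24 h compound exposure at 37°C, 5% CO2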
Pf gamet viab = P. falciparum stage V gametocyte viability inhibition. inhibition, % at 10.9 µM. 150,000 tested, 0.065% active. P. falciparum stage V gametocytes, ATP luminescence, 24 h;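 active = inhibition above the mean plus 3 SD of compounds within the control limits, set per campaign, cut at about 38% in these data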;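 note: 0% = DMSO wells and 100% = medium only without gametocytes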
MT stabilize HCS = microtubule stabilization, imaging screen | % tubulin-high responders, % at 10 µM | 200,000 tested, 0.83% active | HeLa tubulin immunostaining HCS, 24 h; share of cells brighter than vehicle mean+2SD;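 active = plate Z-score above 3 for both tubulin-high and condensed-nucleus cell shares, with cell loss under 80%, at 10 µM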;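 note: anti alpha tubulin signal scored within the nucleus-defined area of each cell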
Active calls of the source: *; u = inconclusive; x = no result shown. Sampled rows, rich in hits. Any-hit rate of the full collection: about 4%.

SMILES | KCC2 mod | WT yeast gro inh | bCat nuc transl | Pf gamet viab | MT stabilize HCS
CCN(CC)C(=O)Oc1ccc2ccccc2c1Br | -1.1 | 30 | 0 | 8 | 3
Cc1ccc(Cn2c(CCCO)nc3ccccc32)cc1 | x | x | x | -2 | x
COc1cccc(-n2c([S-])c(C(=O)Nc3ccc(S(=O)(=O)N4CCOCC4)cc3)[n+]3cc(C(N)=O)ccc23)c1 | 1 | x | 1 | -5 | x
COc1ccccc1-n1cnc2cc(NCc3cccs3)ccc21 | -1.7 | x | 162* | x | 18*
COc1cccc(C2NC(=S)NC(C)=C2C(=O)c2ccccc2)c1OC (stereo unspecified) | -0.82 | -13 | 132* | 11 | 24*
CCOC(=O)CNC(=O)CNC(=O)c1ccc(OCC(C)C)cc1 | x | 7 | -8 | x | 4
Cc1ccc(C(=O)NCCCc2ccccc2)s1 | -1.5 | -10 | 1 | x | 2
c1ccc2c(CSc3ncnc4nc[nH]c34)cccc2c1 | -1.2 | 65* | 1 | -20 | 4
Cc1c(-c2ccccc2)sc2nc[nH]c(=S)c12 | 90* | 10 | -1 | x | 3
Fc1c(F)c(C(F)(F)F)c(F)c(F)c1N/N=C\c1cccs1 | -0.29 | 26 | -1 | x | 2
N#CCSc1ncnc2c1cnn2CCO | 0.68 | 4 | 1 | x | 2
N#C/C(=N\O)c1nc2ccccc2s1 | -0.22 | 8 | 1 | -17 | 2
C/C(=N/NC(=O)CNC(=O)c1cccs1)c1ccco1 | 0.037 | x | 0 | -15 | x
O=C(NC1CCS(=O)(=O)C1)c1ccc(-c2ccc(Br)cc2)o1 (stereo unspecified) | -0.028 | 82* | 0 | x | 3
c1ccc(Cn2nnc3c(N4CCCCCC4)ncnc32)cc1 | -1.8 | 17 | -4 | x | 1
Cc1cccc(OCC(=O)NCC(=O)N/N=C/c2cc(Br)ccc2OCc2ccccc2)c1 | -0.16 | 18 | x | 26 | 3
CC1CCCC(n2c(=S)[nH]c3ccccc3c2=O)C1C (stereo unspecified) | 29* | 1 | -3 | x | 2
COc1ccccc1C(=O)N1CCN(c2cccc(Cl)c2)CC1 | -2.6 | 9 | 56* | x | 31*
COc1ccc(-c2ccnc(-c3ccc(O)cc3)n2)cc1 | 0.19 | 3 | 64* | -12 | 12
COC(=O)c1cc(S(=O)(=O)N(C)C2CCCCC2)oc1C | -0.87 | x | -2 | -18 | x
CCN(CC)C(=O)Cn1cc(C(=O)C(=O)NCc2ccco2)c2ccccc21 | -0.41 | 11 | 0 | x | 3
O=C(CSc1ccc2c(c1)OCCO2)Nc1cccnc1 | 0.045 | -7 | -1 | -5 | 3
O=C(C[n+]1cn(C(F)F)c2ccccc21)c1ccc(OC(F)F)cc1 | -0.4 | 71* | -6 | 9 | 3
CC(C)S(=O)(=O)CC(=O)c1ccc(Cl)cc1 | -0.32 | -1 | 1 | -9 | 3
COc1ccccc1CNC(=O)C(C)NS(=O)(=O)c1ccc(Br)cc1 (stereo unspecified) | -0.98 | 5 | -2 | -7 | 4
SMILES | KCC2 mod | WT yeast gro inh | bCat nuc transl | Pf gamet viab | MT stabilize HCS
COc1ccccc1NC(=S)NCCC(c1ccccc1)c1ccccc1 | -0.28 | 71* | -2 | -29 | 3
Cc1cc(N2CCN(C(=O)c3ccco3)CC2)n2ncc(-c3ccccc3)c2n1 | -0.79 | 93* | -4 | -3 | 4
CCOC(=O)N1CCC(N2CCCC(C(=O)c3cccc(OC(C)C)c3)C2)CC1 (stereo unspecified) | 0.037 | x | 0 | 15 | x
Cc1cccnc1NC(=S)NCCc1ccccc1 | -1.2 | 61* | -5 | 16 | 1
O=C1NN=C(c2ccc(Br)cc2)CC1c1ccc(Cl)cc1 (stereo unspecified) | -0.0031 | 58* | 0 | x | 1
CC(C)CC(=O)NC(=S)N(Cc1ccccc1)Cc1ccccc1 | 49* | 64* | 3 | x | 5
O=C(O)/C(=C\c1ccccc1)c1ccc2ccccc2c1 | x | x | x | -11 | x
Cc1ccc2nc(-c3ccc(N4C(=N)SC5CS(=O)(=O)CC54)cc3)sc2c1 (stereo unspecified) | 0.5 | -8 | 1 | -25 | 6
O=C(NC(=S)NCc1ccccc1)c1ccccc1F | 15* | 6 | 0 | 18 | 1
COc1ccc(C2c3c(ncn(Cc4ccco4)c3=N)Oc3ccc4ccccc4c32)cc1 (stereo unspecified) | 0.39 | 64* | 2 | 12 | 6
Cn1cc(Br)c(C(=O)Nc2sc3c(c2C#N)CCC3)n1 | -0.15 | x | -2 | -4 | x
O=C(Nc1ccccc1)n1ccc(-c2ccc(-n3ccnc3)cc2)n1 | x | -17 | 2 | -3 | 4
COc1cc(/C=N/NC(=O)CCc2ccccc2)ccc1O | -0.2 | 70* | 0 | -2 | 2
Cc1ccc(NC(=O)Cn2c(=S)[nH]c3ccccc32)cc1 | -0.55 | -10 | 0 | 16 | 6
O=C(CCc1ccc(Oc2cc([N+](=O)[O-])cc([N+](=O)[O-])c2)cc1)N1CCCCC1 | -0.63 | 18 | 2 | x | 2
CCCNC(=O)C1(CC2CC(c3ccccc3)=NO2)CCN(C(=O)C2CCCC2)CC1 (stereo unspecified) | x | x | x | 0 | x
CC(C)CNC(=S)NC(=O)c1ccc(F)cc1 | 18* | 15 | 2 | 2 | 2
Brc1ccccc1/C=N/Nc1ccc2ccccc2n1 | -0.51 | 69* | 1 | -27 | 5
O=C(O)C(Cc1ccccc1)N1C(=O)c2c(Cl)c(Cl)c(Cl)c(Cl)c2C1=O (stereo unspecified) | x | x | x | -1 | x
Cc1c(C(=O)C(=O)N2CCCc3ccccc32)c2ccccc2n1C | -2 | -5 | 1 | -24 | 30*
CCOC(=O)c1sc(NC(=O)/C=C/c2cnn(CC)c2C)c(C(=O)OCC)c1C | -0.29 | 63* | -4 | x | 2
Cc1ccccc1NC1=C(Cl)C(=O)OC1OC(=O)c1ccccc1C (stereo unspecified) | -4.1 | 68* | 1 | 12 | 2
COC(=O)CCc1nc2cc(Cl)ccc2n(Cc2ccccc2)c1=O | 0.23 | 3 | 0 | -1 | 4
CC(=O)Nc1ccccc1/C=C/c1ccc2c(C)cc(C)c(O)c2n1 | 0.14 | 77* | -2 | -3 | 3
CC(=O)Nc1ccc(C(=O)OCC(=O)Nc2c(F)cccc2F)cc1 | 1 | x | -2 | -2 | x
COc1ccc(NC(=O)CSc2nnc(Cn3cnc4ccccc43)o2)cc1 | 0.4 | 7 | 0 | 27 | 2
Cc1ccc(NC(=S)N(Cc2ccc(Br)cc2)Cc2ccc(C(=O)O)cc2)cc1C | -1.1 | 67* | -1 | x | 3
O=C(NC(=S)Nc1ccccc1N1CCOCC1)c1ccco1 | 18* | 8 | -3 | -12 | 3
